# High-throughput results (PubChem)
# ARFGAP1 inh = inhibits rat ARF GTPase activating protein 1. Arfgap1-stimulated ARF1 GTP hydrolysis, GDP FP detection. Q62848. inhibition, % at 16.5 µM. 0.26% of 360,000 active;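 active = inhibition above a per-plate limit, mean inhibition of low control wells plus 3 SD, cut at about 25% in these data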;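 note: 0% = DMSO wells with enzyme and 100% = wells lacking Arfgap1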
#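 Material: truncated rat Arfgap1 GAP domain; Incubation: compound-enzyme preincubation 20 min, reaction 120 min, detection 60 min, 25 °C; Read-out: percent inhibition of Arfgap1-stimulated GTP hydrolysis; Technique: FP, GDP Alexa 633 tracer displaced from anti-GDP antibody, 620/688 nm; Controls: No-Arfgap1 wells (100%) versus DMSO full-reaction wells (0%); Replication: single well per compound.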
# pPAFAH inh = inhibitors of human plasma PAF acetylhydrolase (pPAFAH). Q13093. recombinant pPAFAH, FP-rhodamine probe fluorescence polarization. inhibition, % at 3.39 µM. 1.5% of 330,000 active. AID 463082;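 active = inhibition above the mean inhibition across the screen plus 3 SD, cut at about 25% in these data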;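 note: inhibitors block binding of the rhodamine activity-based probe so polarization drops; 0% = enzyme with DMSO and 100% = wells lacking pPAFAH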
# Target sequence (Q13093 whole entry, looked up): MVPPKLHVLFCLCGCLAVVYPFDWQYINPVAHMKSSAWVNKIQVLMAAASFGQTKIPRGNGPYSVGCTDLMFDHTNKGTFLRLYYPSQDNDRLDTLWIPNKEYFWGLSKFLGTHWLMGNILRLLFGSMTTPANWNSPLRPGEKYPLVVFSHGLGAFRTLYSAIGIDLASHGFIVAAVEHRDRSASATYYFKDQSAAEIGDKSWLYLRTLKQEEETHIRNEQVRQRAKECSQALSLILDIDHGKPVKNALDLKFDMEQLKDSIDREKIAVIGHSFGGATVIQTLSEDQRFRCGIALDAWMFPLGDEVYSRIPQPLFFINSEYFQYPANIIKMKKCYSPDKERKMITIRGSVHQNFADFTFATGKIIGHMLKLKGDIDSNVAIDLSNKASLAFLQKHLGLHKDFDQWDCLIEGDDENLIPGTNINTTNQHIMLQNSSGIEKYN
# PAFAH2 inh = inhibitors of human PAFAH2 | Q99487 | recombinant PAFAH2, FP-rhodamine activity probe, fluorescence polarization | inhibition, % at 3.39 µM | 0.99% of 340,000 active | AID 492956;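 active = inhibition above the mean over all tested compounds plus 3 SD, cut at about 30% in these data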;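 note: inhibitors block probe labeling of enzyme so polarization drops; 0% = enzyme with DMSO and 100% = wells lacking PAFAH2 protein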
# PAFAH1B2 inh = blocks human PAF acetylhydrolase 1b catalytic subunit 2; recombinant PAFAH1B2, FP-rhodamine activity probe, fluorescence polarization; inhibition, % at 3.39 µM; AID 492953; 1.2% of 340,000 active; P68402;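 active = inhibition above the mean of all tested compounds plus 3 SD, cut at about 24% in these data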;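 note: 0% = enzyme with DMSO and 100% = wells lacking PAFAH1B2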
# PAFAH1B3 inh = PAFAH1B3 (human) inhibition; recombinant PAFAH1B3, FP-rhodamine probe, fluorescence polarization; 0.28% of 340,000 active; AID 492972; inhibition, % at 3.39 µM; Q15102;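 active = inhibition above the screen-wide average of all tested compounds plus 3 SD, cut at about 25% in these data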;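 note: 0% = enzyme with DMSO only and 100% = wells lacking PAFAH1B3 protein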
# Target sequence (Q15102 whole entry, looked up): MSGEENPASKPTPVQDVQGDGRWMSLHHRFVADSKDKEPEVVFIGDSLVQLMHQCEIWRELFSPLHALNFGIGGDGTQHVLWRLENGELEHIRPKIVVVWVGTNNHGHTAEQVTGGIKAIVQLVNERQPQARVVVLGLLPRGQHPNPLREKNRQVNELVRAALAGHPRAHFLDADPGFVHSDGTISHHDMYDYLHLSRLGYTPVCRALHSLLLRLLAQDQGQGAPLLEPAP
# ASAP1 inh = inhibitors of human ASAP1 ArfGAP activity. Q9ULH1. 0.19% of 360,000 active. inhibition, % at 16.5 µM. ASAP1-stimulated ARF1 GTP hydrolysis, GDP FP detection; in the data active = inhibition above about 25%;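 note: 0% = vehicle with enzyme and substrate and 100% = no enzyme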
# Active calls of the source: *; . = not tested or not shown. This is a sample that favours compounds with a hit; in the whole collection about 2.7% have one here.
SMILES,ARFGAP1 inh,pPAFAH inh,PAFAH2 inh,PAFAH1B2 inh,PAFAH1B3 inh,ASAP1 inh
CNc1ccc(Br)cc(C(=O)/C=C/c2cccc(OC)c2OC)c1=O,0.7,20.3,13.2,4.6,6.0,-2.8
O=C(Cc1cccc2ccccc12)NN1C(=O)/C(=C\c2cccnc2)SC1=S,10.3,3.1,-7.5,2.8,0.2,14.5
O=C(O)CN1C(=O)/C(=C\c2ccccc2OCc2ccccc2)SC1=S,-10.8,.,.,.,.,-0.6
O=C(Nc1nc2ccccc2s1)c1cc(-c2ccco2)nc2ccccc12,15.0,2.2,-6.6,-3.7,-5.0,5.6
O=C(O)/C=C\C(=O)Nc1ccc(N2CCN(c3ccc(Cl)cc3)CC2)cc1,4.7,15.3,4.8,24.7*,4.4,2.9
CCCCNC(=O)C1(C)CCC(=O)N1CCCn1ccnc1 (stereo not drawn),-3.2,.,.,.,.,-5.5
Cc1[nH]c2ccccc2c1CC(=O)Nc1ccc(Nc2cccnc2)c(-c2ccc(Cl)c(Cl)c2)c1,18.3,.,.,.,.,10.8
N#Cc1c(N)nc2c(c1N)CC(=O)N2c1ccc(Cl)cc1,.,8.2,2.6,24.4*,19.1,.
COC(=O)C1=C(C)N(Cc2ccccc2C(F)(F)F)C(=NCc2ccccc2)NC1c1cccc(F)c1 (stereo not drawn),-0.1,.,.,.,.,-12.3
Clc1cccc(Cl)c1CNc1ccc(N2CCCC2)cc1,-2.4,27.4*,.,.,.,-5.5
CC(=O)Cc1nsc(NC(=O)c2ccc(-c3ccc(Cl)cc3Cl)o2)n1,13.7,0.7,0.9,3.8,2.9,-0.4
O=C(c1cccc(S(=O)(=O)NCc2ccccc2)c1)N1CCN(Cc2ccccc2)CC1,-5.3,27.2*,2.6,68.5*,3.6,-3.8
O=C(COC(=O)CCNS(=O)(=O)c1ccccc1)NC1CC1,2.3,9.3,2.4,-3.7,6.4,5.8
COc1ccc(NC(=O)COC(=O)c2cc(C)oc2C)cc1OC,2.4,3.9,5.9,6.1,2.2,0.5
O=C(O)CCN1C(=O)C2C3CC(C2C1=O)C1C(c2ccccc2)c2sc(=O)[nH]c2SC31 (stereo not drawn),-4.2,1.1,10.2,83.8*,8.2,0.4
C=CCn1c(SCC(=O)c2ccc(O)c(O)c2)nnc1-c1cccc(OC)c1,-4.0,28.4*,24.4,6.2,12.2,-6.6
O=C(CN1CCN(c2ccc(O)cc2)CC1)Nc1ccc(SC(F)F)cc1,-2.2,32.6*,-5.1,-0.7,7.0,5.9
Cc1cccc(NC(=O)C(C)OC(=O)c2ccccc2NS(=O)(=O)c2cc(C)c(C)c([N+](=O)[O-])c2)c1 (stereo not drawn),0.9,-6.1,-25.1,-5.9,-15.7,9.4
COc1cc2c(=O)[nH]c3cc([N+](=O)[O-])ccc3c2cc1[N+](=O)[O-],9.7,.,.,.,.,1.9
c1ccc(SCc2cc(-c3ccccc3)no2)cc1,7.0,5.8,6.9,26.1*,9.7,-9.7
COc1ccc(CCn2c(C)cc(C(=O)CSc3nnc(N)s3)c2C)cc1,.,0.4,0.9,0.7,11.5,.
O=C(N/N=C/c1ccncc1)c1cc([N+](=O)[O-])cc([N+](=O)[O-])c1O,2.7,32.2*,-5.1,2.7,14.5,2.9
Nc1ncnc2c1ncn2[C@@H]1O[C@H](C(=O)N2CCN(c3ccc(Cl)cn3)CC2)[C@@H](O)[C@H]1O,1.9,.,.,.,.,7.3
COc1ccc(COCC(O)CN2CCN(S(=O)(=O)c3ccc(C(C)C)cc3)CC2)cc1 (stereo not drawn),-1.1,-8.6,4.4,5.6,4.1,-4.0
O=C(CN1CSCC1=O)N1CCN(S(=O)(=O)c2ccc(Cl)cc2)CC1,2.0,1.8,-2.8,28.6*,12.1,-12.3
SMILES,ARFGAP1 inh,pPAFAH inh,PAFAH2 inh,PAFAH1B2 inh,PAFAH1B3 inh,ASAP1 inh
CCOC(=O)C1(C)CCCN1C(=O)c1csnn1 (stereo not drawn),-3.5,.,.,.,.,-9.0
O=[N+]([O-])c1ccc(N/N=C\c2cccn2-c2ccccc2)nc1,-0.8,29.5*,-1.7,6.1,0.1,1.8
COc1ccc(NS(=O)(=O)c2cccc(-c3nnc4n3CCCCC4)c2)cc1,-7.4,28.5*,5.0,-0.2,3.5,12.7
Cc1cc(Nc2ccccc2)nn1C(=O)c1ccc(Br)cc1,-4.6,11.1,-1.2,27.1*,9.8,-2.6
O=C(COC(=O)CCC1CCCC1)NCc1ccc(Cl)cc1,-2.1,29.6*,11.6,3.6,1.0,-2.6
Nc1cc2ccccc2cc1NS(=O)(=O)N1CCCCC1,-1.8,.,.,.,.,1.4
c1ccc(-c2cc(-c3ccc(N4CCOCC4)cc3)nc3ccccc23)cc1,-1.1,30.1*,1.9,-1.0,8.8,-12.8
CC(=O)Nc1cccc(/C(C)=N/Nc2ccc(S(=O)(=O)Nc3ccccc3C(=O)O)cc2[N+](=O)[O-])c1,-8.1,.,38.3*,33.1*,23.0,-2.2
COC(=O)c1ccccc1NCc1cc(=O)oc2cc(O)c(O)cc12,9.8,82.3*,31.3*,44.1*,17.5,-9.5
CCN(CC)S(=O)(=O)c1ccc2[nH]c(=O)cc(C(=O)Nc3ccccc3N3CCOCC3)c2c1,0.1,1.7,5.7,4.5,6.5,-12.0
Oc1c(Cl)cccc1C=Nc1cc(C(F)(F)F)ccc1N1CCCC1,1.0,21.2,1.3,1.1,13.2,7.8
CC(C)=CCc1cc(-c2oc3cc(O)cc(O)c3c(=O)c2O)ccc1O,8.4,34.0*,-8.4,12.6,26.2*,8.1
CC(=O)Nc1ccc(NC2=C/C(=N/S(=O)(=O)c3cccs3)c3ccccc3C2=O)cc1,8.6,30.7*,.,.,.,19.7
Cn1c(=O)c2[nH]c(Cc3cccc4ccccc34)nc2n(C)c1=O,14.9,.,5.4,1.0,0.9,-7.7
N#Cc1c(-c2ccccc2)nc(SCC(=O)Nc2ccc(OC(F)(F)Cl)cc2)[nH]c1=O,-16.4,-6.6,-4.0,78.9*,13.7,5.4
CCOc1ccc(S(=O)(=O)N(C)c2ccc(OCC(=O)Nc3ccc4[nH]c(=O)[nH]c4c3)cc2)cc1,11.7,3.5,-1.7,-2.0,-6.1,1.4
Nc1c(-c2cccc(Cl)c2)cnn1-c1ccccc1,6.8,8.5,1.9,3.5,-2.6,4.5
O=C(O)/C=C\C(=O)Nc1ccc(N2CCN(c3cccc(Cl)c3)CC2)cc1,-7.2,15.1,2.5,0.4,-3.0,-2.7
CSCCC(NC(=O)c1ccco1)C(=O)NCCc1ccc(Cl)cc1 (stereo not drawn),-2.5,5.9,2.4,28.1*,9.6,0.9
Cc1ccc(C(=O)NCc2ccco2)cc1[N+](=O)[O-],-3.1,2.3,7.1,0.3,0.9,-5.8
Cc1ccc(C)c(SCC(=O)OCC(=O)Nc2ccc(S(=O)(=O)N3CCOCC3)cc2)c1,8.6,25.6*,2.1,5.8,7.7,6.6
Nc1ccc(CSc2ccc(Cl)cc2)cc1,-5.5,10.9,1.5,39.0*,6.3,-10.9
Cc1c(O)nc2sc3ccccc3n2c1=O,13.6,1.8,.,.,.,3.5
